Laboratory results from article PMC11229888 (RSC Advances, 2024).

Experiments:
[1] = test system: MCF-7; test: MTT anti-proliferative assay, MCF-7; assay type: cell-based; conditions: Homo sapiens, MCF7, read-out: IC50 MCF-7
In short: (§1)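 Cells grown in RPMI-1640 with 10% FBS, 100 units per ml penicillin and 100 μg ml−1 streptomycin at 37 °C, 5% CO2. Seeded at 1.0 × 10^4 cells per well for 48 h, then exposed to a range of test compound concentrations for 24 h. MTT (5 mg ml−1) added for 4 h, formazan dissolved in DMSO, A570 read; viability as percent of untreated; IC50 derived.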

[2] = test system: Hep G2; test: MTT anti-proliferative assay, Hep G2; assay type: cell-based; conditions: Homo sapiens, HepG2, read-out: IC50 Hep G2
In short: as §1

[3] = test system: VEGFR-1; conditions: read-out: IC50 VEGFR-1; cited from earlier work
[4] = target: VEGFR-2 (Homo sapiens, UniProt P35968); test: biochemical; conditions: IC50 VEGFR-2, mean ± S.D. of three experiments
Chain of VEGFR-2 (P35968 20-1356): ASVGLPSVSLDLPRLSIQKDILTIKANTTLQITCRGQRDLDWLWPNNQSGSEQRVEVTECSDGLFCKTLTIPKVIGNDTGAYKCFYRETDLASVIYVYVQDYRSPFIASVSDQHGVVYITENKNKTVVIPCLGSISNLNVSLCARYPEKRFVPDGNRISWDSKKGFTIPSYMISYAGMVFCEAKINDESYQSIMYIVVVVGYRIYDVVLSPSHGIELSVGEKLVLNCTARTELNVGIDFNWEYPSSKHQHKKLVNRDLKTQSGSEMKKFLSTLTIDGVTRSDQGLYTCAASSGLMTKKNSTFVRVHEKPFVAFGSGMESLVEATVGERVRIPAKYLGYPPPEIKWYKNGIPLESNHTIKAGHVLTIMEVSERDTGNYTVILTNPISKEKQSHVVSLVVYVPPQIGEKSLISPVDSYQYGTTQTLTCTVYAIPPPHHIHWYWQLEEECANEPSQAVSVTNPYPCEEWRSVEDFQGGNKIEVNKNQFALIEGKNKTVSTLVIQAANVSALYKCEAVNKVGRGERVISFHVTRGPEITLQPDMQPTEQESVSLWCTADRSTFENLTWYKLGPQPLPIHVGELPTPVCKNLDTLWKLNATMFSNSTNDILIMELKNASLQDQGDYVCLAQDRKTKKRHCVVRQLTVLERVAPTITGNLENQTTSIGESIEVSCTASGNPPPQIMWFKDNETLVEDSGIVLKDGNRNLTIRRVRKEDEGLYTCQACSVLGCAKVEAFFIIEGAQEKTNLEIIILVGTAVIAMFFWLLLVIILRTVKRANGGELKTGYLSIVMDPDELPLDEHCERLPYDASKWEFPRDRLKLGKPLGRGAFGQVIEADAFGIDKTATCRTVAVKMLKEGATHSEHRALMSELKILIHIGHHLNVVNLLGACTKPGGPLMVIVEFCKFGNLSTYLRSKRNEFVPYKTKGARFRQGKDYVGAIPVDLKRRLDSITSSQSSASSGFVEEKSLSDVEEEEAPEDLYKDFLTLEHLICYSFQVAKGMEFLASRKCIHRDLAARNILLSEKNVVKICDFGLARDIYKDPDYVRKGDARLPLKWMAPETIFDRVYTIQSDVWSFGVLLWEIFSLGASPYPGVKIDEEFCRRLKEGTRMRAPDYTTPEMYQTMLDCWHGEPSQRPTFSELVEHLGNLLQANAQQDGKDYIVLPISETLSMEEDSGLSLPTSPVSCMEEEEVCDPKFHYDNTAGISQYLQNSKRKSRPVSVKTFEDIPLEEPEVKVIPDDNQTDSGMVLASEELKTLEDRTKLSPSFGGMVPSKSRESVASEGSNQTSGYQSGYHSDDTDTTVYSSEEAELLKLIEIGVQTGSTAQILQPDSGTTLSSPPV

SMILES | IC50 [1] [µM] | IC50 [4] [µM] | IC50 [2] [µM] | IC50 [3] [µM]
Clc1ccc(Nc2nnc(Cc3ccncc3)c3ccccc23)cc1 [Vatalanib] |  |  |  | 0.38
CC(=NNC(=O)c1ccccc1)c1ccc(Nc2nnc(-c3ccc(Cl)cc3)c3ccccc23)cc1 [Compound 2a, N′-(1-[4-{(4-[4-Chlorophenyl]phthalazin-1-yl)amino}phenyl]ethylidene)benzohydrazide] | 1.55 ± 0.01 |  | 0.77 ± 0.01 | 
CNC(=O)c1cc(Oc2ccc(NC(=O)Nc3ccc(Cl)c(C(F)(F)F)c3)cc2)ccn1 [Sorafenib, reference compound] | 0.05 ± 0.01 |  | 0.03 ± 0.01 | 
CC(=NNC(=O)c1ccccc1Br)c1ccc(Nc2nnc(-c3ccc(Cl)cc3)c3ccccc23)cc1 [Compound 2b, 2-Bromo-N′-(1-[4-{(4-[4-chlorophenyl]phthalazin-1-yl)amino}phenyl]ethylidene)benzohydrazide] | 0.98 ± 0.01 |  | 0.63 ± 0.01 | 
CC(=NNC(=O)c1ccccc1Cl)c1ccc(Nc2nnc(-c3ccc(Cl)cc3)c3ccccc23)cc1 [Compound 2c, 2-Chloro-N′-(1-[4-{(4-[4-chlorophenyl]phthalazin-1-yl)amino}phenyl]ethylidene)benzohydrazide] | 1.74 ± 0.01 |  | 0.59 ± 0.01 | 
CC(=NNC(=O)c1ccc(N)cc1)c1ccc(Nc2nnc(-c3ccc(Cl)cc3)c3ccccc23)cc1 [Compound 2e, 4-Amino-N′-(1-[4-{(4-[4-chlorophenyl]phthalazin-1-yl)amino}phenyl]ethylidene)benzohydrazide] | 0.71 ± 0.02 |  | 1.19 ± 0.04 | 
CC(=NNC(=O)c1ccncc1)c1ccc(Nc2nnc(-c3ccc(Cl)cc3)c3ccccc23)cc1 [Compound 2g, N′-(1-[4-{(4-[4-Chlorophenyl]phthalazin-1-yl)amino}phenyl]ethylidene)isonicotinohydrazide] | 0.15 | 0.148 ± 0.01 | 0.12 ± 0.01 | 
CC(=NNC(=O)c1cccnc1)c1ccc(Nc2nnc(-c3ccc(Cl)cc3)c3ccccc23)cc1 [Compound 2f, N′-(1-[4-{(4-[4-Chlorophenyl]phthalazin-1-yl)amino}phenyl]ethylidene)nicotinohydrazide] | 0.78 ± 0.01 |  | 0.75 ± 0.01 | 
CC(=NNC(=O)c1ccccc1O)c1ccc(Nc2nnc(-c3ccc(Cl)cc3)c3ccccc23)cc1 [Compound 2d, N′-(1-[4-{(4-[4-Chlorophenyl]phthalazin-1-yl)amino}phenyl]ethylidene)-2-hydroxybenzohydrazide] | 3.71 ± 0.07 |  | 2.18 ± 0.03 | 

Second part, led by results:

IC50 [1] [µM] | IC50 [4] [µM] | SMILES | IC50 [2] [µM] | IC50 [3] [µM]
0.18 |  | O=C(Nc1ccc(Oc2nnc(-c3ccc(Cl)cc3)c3ccccc23)cc1)c1cccc([N+](=O)[O-])c1 [Compound 5c, N-(4-[{4-(4-Chlorophenyl)phthalazin-1-yl}oxy]phenyl)-3-nitrobenzamide] | 1.37 ± 0.14 | 
0.15 | 0.331 ± 0.01 | O=C(Nc1ccc(Oc2nnc(-c3ccc(Cl)cc3)c3ccccc23)cc1)c1ccccc1 [Compound 5b, N-(4-[{4-(4-Chlorophenyl)phthalazin-1-yl}oxy]phenyl)benzamide] | 0.22 | 
1.12 ± 0.02 |  | O=C(C=Cc1ccccc1)Nc1ccc(Oc2nnc(-c3ccc(Cl)cc3)c3ccccc23)cc1 [Compound 5d, N-(4-[{4-(4-Chlorophenyl)phthalazin-1-yl}oxy]phenyl)cinnamamide] | 1.26 ± 0.03 | 
1.52 ± 0.01 |  | S=C(Nc1ccccc1)Nc1ccc(Oc2nnc(-c3ccc(Cl)cc3)c3ccccc23)cc1 [Compound 4b, 1-(4-[{4-(4-Chlorophenyl)phthalazin-1-yl}oxy]phenyl)-3-phenylthiourea] | 1.63 ± 0.03 | 
0.87 ± 0.02 |  | CC(=NNC(=S)Nc1ccccc1)c1ccc(Nc2nnc(-c3ccc(Cl)cc3)c3ccccc23)cc1 [Compound 3b, 2-(1-[4-{(4-[4-Chlorophenyl]phthalazin-1-yl)amino}phenyl]ethylidene)-N-phenylhydrazine-1-carbothioamide] | 1.53 ± 0.06 | 
0.18 | 0.196 ± 0.01 | O=C(Nc1ccccc1)Nc1ccc(Oc2nnc(-c3ccc(Cl)cc3)c3ccccc23)cc1 [Compound 4a, 1-(4-[{4-(4-Chlorophenyl)phthalazin-1-yl}oxy]phenyl)-3-phenylurea] | 0.09 ± 0.01 | 
0.18 | 0.375 ± 0.01 | CC(=NNC(N)=S)c1ccc(Nc2nnc(-c3ccc(Cl)cc3)c3ccccc23)cc1 [Compound 3a, 2-(1-[4-{(4-[4-Chlorophenyl]phthalazin-1-yl)amino}phenyl]ethylidene)hydrazine-1-carbothioamide] | 0.18 | 
0.18 | 0.548 ± 0.02 | CC(=O)Nc1ccc(Oc2nnc(-c3ccc(Cl)cc3)c3ccccc23)cc1 [Compound 5a, N-(4-[{4-(4-Chlorophenyl)phthalazin-1-yl}oxy]phenyl)acetamide] | 0.26 | 
